Entries after “also recorded” stand apart in the source; their conditions may differ.
Experiments:
CCK2R = details: mammals, ref Noble and Roques, 2002, Miller and Gao, 2008, cited from earlier work; for binding affinities of CCK-8S and CCK-8NS to CCK2R compared: in words
cCCK1R [1] = assay: pGL4-SRE-luciferase reporter assay; format: cell-based, chicken; details: read-out: EC50, MAPK/ERK signaling pathway, CHO cells expressing cCCK1R, peptide 10^−12 M - 10^−6 M, 6 h, triplicates (N = 3)
In short: (§1)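 CHO cells were grown in DMEM with 10% FBS at 37°C and 5% CO2. They were transiently co-transfected with 250 ng of chicken receptor plasmid (empty pcDNA3.1 as control) and 750 ng of reporter construct using jetPRIME. After 24 h, cells were reseeded and grown a further 24 h. Test peptide was then applied in DMEM, and lysate luciferase was measured. Data are mean ± SEM.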

cCCK1R [2] = assay: pGL3-NFAT-RE-luciferase reporter assay; format: cell-based, chicken; details: read-out: EC50, calcium mobilization, CHO cells expressing cCCK1R, peptide 10^−12 M - 10^−6 M, 6 h, triplicates (N = 3)
In short: as §1

cCCK2R [3] = assay: pGL4-SRE-luciferase reporter assay; format: cell-based, chicken; details: read-out: EC50, MAPK/ERK signaling pathway, CHO cells expressing cCCK2R, peptide 10^−12 M - 10^−6 M, 6 h, triplicates (N = 3)
In short: as §1

cCCK2R [4] = assay: Overall activation of cCCK2R; set-up: species or system chicken; details: 3 cell-based luciferase reporter systems and western blots; CHO cells; in words
cCCK1R [5] = assay: Overall activation of cCCK1R; set-up: species or system chicken; details: 3 cell-based luciferase reporter systems and western blots; CHO cells; in words
[6] = test system: CHO cells transfected with the empty pcDNA3.1(+) vector; assay: pGL3-NFAT-RE-luciferase negative control, CHO cells with empty pcDNA3.1; format: cell-based, Chinese hamster; details: 6 h
In short: (§2)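 CHO cells (DMEM, 10% FBS, penicillin/streptomycin, 37°C, 5% CO2) seeded a day ahead and co-transfected (jetPRIME) with 250 ng empty pcDNA3.1 plus 750 ng reporter: CRE (cAMP/PKA), NFAT-RE (calcium) or SRE (MAPK/ERK). After 24 h, cells were replated in 96-well plates and grown 24 h. They were then exposed to test peptide at 10−12–10−6 M in DMEM for 6 h, lysed, and read for luciferase.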

cCCK2R [7] = assay: pGL3-CRE-luciferase reporter assay; format: cell-based, chicken; details: read-out: EC50, cAMP/PKA signaling pathway, CHO cells expressing cCCK2R, peptide 10^−12 M - 10^−6 M, 6 h, triplicates (N = 3)
cCCK1R [8] = assay: Western blot of ERK1/2 phosphorylation, CHO cells expressing cCCK1R; format: cell-based, chicken; details: 10 nM, 10 min, normalized by β-actin, N = 4
In short: (§3)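 CHO cells transfected with 1000 ng chicken CCK1R or CCK2R expression plasmid, grown in 24-well plates at 37 °C. At 24 h post-transfection, cells were exposed to test peptide (10 nM, 10 min), lysed, and immunoblotted with phospho-ERK1/2 (Thr202/Tyr204) and phospho-CREB (Ser133) rabbit mAbs. Densitometric bands normalized to β-actin, expressed as fold of untreated control; mean ± SEM, N = 4; t-test or ANOVA/Dunnett.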

cCCK1R [9] = assay: Western blot of CREB phosphorylation, CHO cells expressing cCCK1R; format: cell-based, chicken; details: 10 nM, 10 min, normalized by β-actin, N = 4
In short: as §3

cCCK2R [10] = assay: Western blot of ERK1/2 phosphorylation, CHO cells expressing cCCK2R; format: cell-based, chicken; details: 10 nM, 10 min, normalized by β-actin, N = 4
In short: as §3

cCCK2R [11] = assay: pGL3-NFAT-RE-luciferase reporter assay; format: cell-based, chicken; details: read-out: EC50, calcium mobilization, CHO cells expressing cCCK2R, peptide 10^−12 M - 10^−6 M, 6 h, triplicates (N = 3)
In short: as §1

cCCK1R [12] = assay: pGL3-CRE-luciferase reporter assay; format: cell-based, chicken; details: read-out: EC50, cAMP/PKA signaling pathway, CHO cells expressing cCCK1R, peptide 10^−12 M - 10^−6 M, 6 h, triplicates (N = 3)
In short: as §1

cCCK2R [13] = assay: Western blot of CREB phosphorylation, CHO cells expressing cCCK2R; format: cell-based, chicken; details: 10 nM, 10 min, normalized by β-actin, N = 4
In short: as §3

[14] = test system: CHO cells transfected with the empty pcDNA3.1(+) vector; assay: pGL3-CRE-luciferase negative control, CHO cells with empty pcDNA3.1; format: cell-based, Chinese hamster; details: 6 h
In short: as §2

[15] = test system: CHO cells transfected with the empty pcDNA3.1(+) vector; assay: pGL4-SRE-luciferase negative control, CHO cells with empty pcDNA3.1; format: cell-based, Chinese hamster; details: 6 h
In short: as §2

## CCK-8NS: non-sulfated octapeptide of CCK
CCK2R
  binding affinities of CCK-8S and CCK-8NS to CCK2R compared: similar
  binding affinity to CCK2R, fold higher than CCK-4: 10 fold

## DYMGWMDF [cCCK-8S, (Tyr (SO3H)^27) Cholecystokinin fragment 26-33 amide]
cCCK1R [1]
  EC50: 0.32 ± 0.26 nM
cCCK1R [2]
  EC50: 5.41 ± 1.15 nM
cCCK2R [3]
  EC50: 1.16 ± 0.61 nM
cCCK2R [4]
  activation of cCCK2R, overall: can potently activate cCCK2R
CCK2R
  binding affinities of CCK-8S and CCK-8NS to CCK2R compared: similar
cCCK1R [5]
  activation of cCCK1R, overall: potently activated; also recorded: can potently activate cCCK1R; also recorded: activated preferentially
[6]; N = 3
  effect on pGL3-NFAT-RE-luciferase activity in empty-vector CHO cells: no effect
[6]; N = 3, listed as CCK-8S
  effect on pGL3-NFAT-RE-luciferase activity in empty-vector CHO cells: no response
cCCK2R [7]
  EC50: 29.6 ± 7.68 nM
cCCK1R [8]
  ERK1/2 phosphorylation (pERK1/2): strongly enhance ERK1/2 phosphorylation
cCCK1R [9]
  CREB phosphorylation (pCREB): potently enhance CREB phosphorylation
cCCK2R [10]
  ERK1/2 phosphorylation (pERK1/2): strongly enhance ERK1/2 phosphorylation
cCCK2R [11]
  EC50: 1.93 ± 0.7 nM
cCCK1R [12]
  EC50: 5.76 ± 1.55 nM
cCCK2R [13]
  CREB phosphorylation (pCREB): potently enhance CREB phosphorylation
[14]; N = 3
  effect on pGL3-CRE-luciferase activity in empty-vector CHO cells: no effect
[14]; N = 3, listed as CCK-8S
  effect on pGL3-CRE-luciferase activity in empty-vector CHO cells: no response
[15]; N = 3
  effect on pGL4-SRE-luciferase activity in empty-vector CHO cells: no effect
[15]; N = 3, listed as CCK-8S
  effect on pGL4-SRE-luciferase activity in empty-vector CHO cells: no response

Source: article PMC9706633 (Poultry Science, 2022)
